Laboratory results: ChEMBL document CHEMBL1145518, “Potent immune-modulating and anticancer effects of NKT cell stimulatory glycolipids” (2007)
Active and inactive are the calls of the source. The calls are words filed in the database; no cut-off is given here.

Columns and labels:
[1] = Induction of IL12p40 secretion in human CD161+ CD3+ NKT cells at 10 ug/ml after 18 hrs relative to basal level; assay type: functional
How it was run: (§1)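 Human Vα24i NKT cell lines were expanded for 10 days on irradiated (3,000 rad) autologous immature DCs with 10 units/ml IL-2. The cells (1 × 10^5) were cocultured with 5 × 10^4 irradiated immature CD14+ DCs plus glycolipid at 10 μg/ml. Supernatants were collected at 18 h and read on a 22-plex Luminex bead panel. Triplicates, mean ± SD.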

Mus musculus [2] = test: Induction of IL12p70 secretion in BALB/c mouse serum at 2 ug, iv after 18 hrs relative to control; assay type: functional
How it was run: (§2)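 BALB/c mice received an i.v. injection of 100 μl of glycolipid diluted to 20 μg/ml in saline from DMSO stock, with 1% DMSO as vehicle. Serum cytokines/chemokines were measured at 2 and 18 h after injection.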

TC1 = test: Antitumor activity in TC1 cells xenografted C57BL/6 mouse assessed as suppression of tumor growth at 2 ug, iv; assay type: functional, cell-based
How it was run: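 C57BL/6 mice (n = 5/group) were inoculated i.v. with TC-1 lung cancer cells. They were then treated i.v. with 2 μg glycolipid per mouse, or 100 μl of 1% DMSO, twice weekly for 4 weeks. Kaplan–Meier survival and body weight were followed, with tumor-free mice as an additional control.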

[3] = Induction of RANTES secretion in human CD161+ CD3+ NKT cells at 10 ug/ml after 18 hrs relative to basal level; assay type: functional; how it was run: as §1
HeLa [4] = test: Activation of TCR in human HeLa cells overexpressing CD1d assessed as increase in ERK1/2 phosphorylation; assay type: cell-based
How it was run: (§3)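 Human HeLa, HeLa-CD1d or autologous immature DCs were loaded with glycolipid at 10 μg/ml, or DMSO, for 2 h. Then 3 × 10^5 naïve CD161+/CD3+ NKT cells were added; these were bead-isolated and kept in 100 units/ml IL-2. After 5–10 min the cells were washed and lysed at 4°C. Phospho-CD3ε, ERK1/2 (Thr-185/Tyr-187) and CREB (Ser-133) were read by Luminex bead assay as median fluorescence normalized to total protein, expressed as fold over 1% DMSO.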

Mus musculus [5] = test: Induction of IL13 secretion in BALB/c mouse serum at 2 ug, iv after 2 hrs relative to control; assay type: functional; how it was run: as §2
Mus musculus [6] = test: Induction of MCP1 secretion in BALB/c mouse serum at 2 ug, iv after 2 hrs relative to control; assay type: functional; how it was run: as §2
4T1 = test: Antitumor activity in mouse 4T1 cells xenografted BALB/c mouse assessed as suppression of tumor growth at 2 ug, iv; assay type: functional, cell-based
How it was run: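 BALB/c mice (n = 6) were inoculated s.c. with 4T1 breast cancer cells. From day 3 they were treated i.v. with glycolipid or vehicle twice weekly for 4 weeks. Tumor volume was recorded every 3 days for 1 month, and survival was monitored up to 54 days.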

Mus musculus [7] = test: Induction of IL12p40 secretion in BALB/c mouse serum at 2 ug, iv after 18 hrs relative to control; assay type: functional; how it was run: as §2
[8] = Induction of MIPalpha secretion in human CD161+ CD3+ NKT cells at 10 ug/ml after 18 hrs relative to basal level; assay type: functional; how it was run: as §1
[9] = Induction of IL2 secretion in human CD161+ CD3+ NKT cells at 10 ug/ml after 18 hrs relative to basal level; assay type: functional; how it was run: as §1
Mus musculus [10] = test: Induction of IL1-beta secretion in BALB/c mouse serum at 2 ug, iv after 18 hrs relative to control; assay type: functional; how it was run: as §2
Mus musculus [11] = test: Induction of RANTES secretion in BALB/c mouse serum at 2 ug, iv after 2 hrs relative to control; assay type: functional; how it was run: as §2
Mus musculus [12] = test: Induction of IL10 secretion in BALB/c mouse serum at 2 ug, iv after 18 hrs relative to control; assay type: functional; how it was run: as §2
[13] = Induction of IFN-gamma secretion in human CD161+ CD3+ NKT cells at 10 ug/ml after 18 hrs relative to basal level; assay type: functional; how it was run: as §1
[14] = Induction of TNFalpha secretion in human CD161+ CD3+ NKT cells at 10 ug/ml after 18 hrs relative to basal level; assay type: functional; how it was run: as §1
Mus musculus [15] = test: Increase in CD8/CD4 T cell ratio in BALB/c mouse at 2 ug, iv after 72 hrs by flow cytometry; assay type: functional, organism-based
dendritic [16] = test: Activation of TCR in human immature dendritic cells assessed as increase in ERK1/2 phosphorylation; assay type: cell-based; how it was run: as §3
Mus musculus [17] = test: Induction of KC secretion in BALB/c mouse serum at 2 ug, iv after 2 hrs relative to control; assay type: functional; how it was run: as §2
[18] = Induction of IL4 secretion in human CD161+ CD3+ NKT cells at 10 ug/ml after 18 hrs relative to basal level; assay type: functional; how it was run: as §1
Mus musculus [19] = test: Induction of IL4 secretion in BALB/c mouse serum at 2 ug, iv after 2 hrs relative to control; assay type: functional; how it was run: as §2
Mus musculus [20] = test: Activation of dendritic cells in BALB/c mouse at 2 ug, iv after 72 hrs by flow cytometry; assay type: functional, organism-based
How it was run: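 BALB/c mice (n = 4/group) were given 100 μl of glycolipid at 20 μg/ml in saline i.v., or 100 μl of 1% DMSO. Spleens were harvested after 72 h and splenocyte subsets counted by flow cytometry: mature DCs as CD11c+/CD80+/CD86+, activated NK as U5A2-13Ag+/CD3−/CD69+, activated NKT as U5A2-13Ag+/CD3+/CD69+. Assays were run in duplicate, mean ± SD.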

Mus musculus [21] = test: Induction of IL2 secretion in BALB/c mouse serum at 2 ug, iv after 2 hrs relative to control; assay type: functional; how it was run: as §2
Mus musculus [22] = test: Induction of IFN-gamma secretion in BALB/c mouse serum at 2 ug, iv after 18 hrs relative to control; assay type: functional; how it was run: as §2
[23] = Induction of IL15 secretion in human CD161+ CD3+ NKT cells at 10 ug/ml after 18 hrs relative to basal level; assay type: functional; how it was run: as §1
Mus musculus [24] = test: Induction of IL3 secretion in BALB/c mouse serum at 2 ug, iv after 2 hrs relative to control; assay type: functional; how it was run: as §2
[25] = Induction of GM-CSF secretion in human CD161+ CD3+ NKT cells at 10 ug/ml after 18 hrs relative to basal level; assay type: functional; how it was run: as §1
[26] = Induction of IL8 secretion in human CD161+ CD3+ NKT cells at 10 ug/ml after 18 hrs relative to basal level; assay type: functional; how it was run: as §1
dendritic [27] = test: Activation of TCR in human immature dendritic cells assessed as increase in CREB phosphorylation; assay type: cell-based; how it was run: as §3
Mus musculus [28] = test: Induction of IL6 secretion in BALB/c mouse serum at 2 ug, iv after 2 hrs relative to control; assay type: functional; how it was run: as §2
[29] = Induction of MCP1 secretion in human CD161+ CD3+ NKT cells at 10 ug/ml after 18 hrs relative to basal level; assay type: functional; how it was run: as §1
[30] = Induction of IL12p70 secretion in human CD161+ CD3+ NKT cells at 10 ug/ml after 18 hrs relative to basal level; assay type: functional; how it was run: as §1
HeLa [31] = test: Activation of TCR in human HeLa cells overexpressing CD1d assessed as increase in CREB phosphorylation; assay type: cell-based; how it was run: as §3

Structure (SMILES): CCCCCCCCCCCCCCCCCCCCCCCCCC(=O)N[C@@H](CO[C@H]1O[C@H](CO)[C@H](O)[C@H](O)[C@H]1O)[C@H](O)[C@H](O)CCc1ccccc1
- Activity [1]: 1.8
- Activity (Mus musculus [2]): 6.6
- Activity (TC1): Active
- Activity [3]: 2.5
- Activity (HeLa [4]): 6.6
- Activity (Mus musculus [5]): 12.6
- Activity (Mus musculus [6]): 32.9
- Activity (4T1): Active
- Activity (Mus musculus [7]): 3.5
- Activity [8]: 3.6
- Activity [9]: 2.8
- Activity (Mus musculus [10]): 3.4
- Activity (Mus musculus [11]): 2.1
- Activity (Mus musculus [12]): 2.2
- Activity [13]: 6.6
- Activity [14]: 7.6
- Activity (Mus musculus [15]): Active
- Activity (dendritic [16]): 35
- Activity (Mus musculus [17]): 19.2
- Activity [18]: 2.7
- Activity (Mus musculus [19]): 115
- Activity (Mus musculus [20]): Active
- Activity (Mus musculus [21]): 75.3
- Activity (Mus musculus [22]): 122.5
- Activity [23]: 2.3
- Activity (Mus musculus [24]): 38.8
- Activity [25]: 4.3
- Activity [26]: 3
- Activity (dendritic [27]): 158
- Activity (Mus musculus [28]): 6.3
- Activity [29]: 2
- Activity [30]: 3.2
- Activity (HeLa [31]): 41

Structure (SMILES): CCCCCCCCCCCCCCCCCCCCCCCCCC(=O)N[C@@H](CO[C@H]1O[C@H](CO)[C@H](O)[C@H](O)[C@H]1O)[C@H](O)[C@H](O)CCCCCCCCCCCCCC [RGI-7000]
- Activity [1]: 1.4
- Activity (Mus musculus [2]): 3.2
- Activity (TC1): Active
- Activity [3]: 1.6
- Activity (HeLa [4]): 6.6
- Activity (Mus musculus [5]): 15.1
- Activity (Mus musculus [6]): 18.7
- Activity (4T1): Active
- Activity (Mus musculus [7]): 2.8
- Activity [8]: 2.9
- Activity [9]: 2.3
- Activity (Mus musculus [10]): 7.8
- Activity (Mus musculus [11]): 2.6
- Activity (Mus musculus [12]): 3.6
- Activity [13]: 3.4
- Activity [14]: 7.7
- Activity (Mus musculus [15]): Active
- Activity (dendritic [16]): 30
- Activity (Mus musculus [17]): 30.5
- Activity [18]: 3.9
- Activity (Mus musculus [19]): 240
- Activity (Mus musculus [20]): Active
- Activity (Mus musculus [21]): 58.9
- Activity (Mus musculus [22]): 300
- Activity [23]: 2.6
- Activity (Mus musculus [24]): 3
- Activity [25]: 3.5
- Activity [26]: 1.7
- Activity (dendritic [27]): 68
- Activity (Mus musculus [28]): 5.5
- Activity [29]: 0.9
- Activity [30]: 1.8
- Activity (HeLa [31]): 32
